Laboratory results as given in ChEMBL document CHEMBL1122413, “Chloralanyl and propargylglycyl dipeptides. Suicide substrate containing antibacterials” (1983).
In brackets after ≈: the same amount, converted by molar mass.

Experiments:
Klebsiella pneumoniae = experiment: Minimum inhibitory concentration against Klebsiella pneumoniae; format: functional
In short: (§1)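 Agar dilution on defined peptide susceptibility medium with peptide in serial twofold dilutions. Strains subcultured on blood or chocolate agar. Inoculum from overnight culture in liquid peptide medium, diluted to approx 1×10^7 cfu/mL, applied by Steers replicator. Plates incubated overnight at 37 °C. MIC taken as lowest concentration permitting fewer than ten colonies at 16–18 h.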

Serratia marcescens = experiment: Minimum inhibitory concentration against Serratia marcescens; format: functional; in short: as §1
Streptococcus agalactiae = experiment: Minimum inhibitory concentration against Streptococcus agalactiae; format: functional
In short: (§2)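 Agar dilution on defined peptide susceptibility medium with hemin (25 μg/mL), NAD (25 μg/mL) and Isovitalex (1%) added, peptide in serial twofold dilutions. Colonies from overnight chocolate or blood agar resuspended in liquid peptide medium to 10⁸ cfu/mL, applied by Steers replicator. Incubation overnight at 37 °C under 7% CO₂. MIC: lowest concentration giving fewer than ten colonies at 16–18 h.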

[1] = system: Staphylococcus epidermidis; experiment: Minimum inhibitory concentration against Staphylococcus epidermidis; format: functional; in short: as §1
Staphylococcus aureus = experiment: Minimum inhibitory concentration against Staphylococcus aureus; format: functional; in short: as §1
Escherichia coli = experiment: Minimum inhibitory concentration against Escherichia coli; format: functional; in short: as §1
Morganella morganii = experiment: Minimum inhibitory concentration against Morganella morganii; format: functional; in short: as §1
Streptococcus pyogenes = experiment: Minimum inhibitory concentration against Streptococcus pyogenes; format: functional; in short: as §2
Haemophilus influenzae = experiment: Minimum inhibitory concentration against Hemophilus influenzae; format: functional; in short: as §2
Klebsiella aerogenes = experiment: Minimum inhibitory concentration against Enterobacter aerogenes; format: functional; in short: as §1
Salmonella typhimurium [2] = experiment: Minimum inhibitory concentration against Salmonella Typhimurium
Enterococcus faecalis = experiment: Minimum inhibitory concentration against Streptococcus faecalis; format: functional; in short: as §1
Enterobacter cloacae = experiment: Minimum inhibitory concentration against Enterobacter cloacae; format: functional; in short: as §1
Pseudomonas aeruginosa = experiment: Minimum inhibitory concentration against Pseudomonas aeruginosa; format: functional; in short: as §1
Shigella flexneri = experiment: Minimum inhibitory concentration against Shigella flexneri; format: functional; in short: as §1
Proteus mirabilis = experiment: Minimum inhibitory concentration against Proteus mirabilis; format: functional; in short: as §1
Salmonella typhimurium [3] = experiment: Minimum inhibitory concentration against Salmonella Typhimurium; format: functional, Salmonella enterica subsp. enterica serovar Typhimurium; conditions: Salmonella enterica; in short: as §1

Row | Structure (SMILES) | MIC (Klebsiella pneumoniae) | MIC (Serratia marcescens) | MIC (Streptococcus agalactiae) | MIC [1] | MIC (Staphylococcus aureus) | MIC (Escherichia coli) | MIC (Morganella morganii) | MIC (Streptococcus pyogenes) | MIC (Haemophilus influenzae) | MIC (Klebsiella aerogenes) | MIC (Salmonella typhimurium [2]) | MIC (Enterococcus faecalis) | MIC (Enterobacter cloacae) | MIC (Pseudomonas aeruginosa) | MIC (Shigella flexneri) | MIC (Proteus mirabilis) | MIC (Salmonella typhimurium [3])
1 | C[C@H](N)C(=O)N[C@@H](C)C(=O)O.O=C(O)C(F)(F)F | > 100 µg/mL | > 100 µg/mL | > 100 µg/mL | > 100 µg/mL | > 100 µg/mL | > 100 µg/mL | > 100 µg/mL | > 100 µg/mL | > 100 µg/mL | > 100 µg/mL | > 100 µg/mL | > 100 µg/mL | > 100 µg/mL | > 100 µg/mL | > 100 µg/mL | > 100 µg/mL | –
2 | C#CC[C@@H](N)C(=O)O | > 100 µg/mL | > 100 µg/mL | > 100 µg/mL | > 100 µg/mL | 50 µg/mL (≈ 442 µM) | > 100 µg/mL | > 100 µg/mL | > 100 µg/mL | > 100 µg/mL | > 100 µg/mL | – | > 100 µg/mL | > 100 µg/mL | > 100 µg/mL | > 100 µg/mL | > 100 µg/mL | > 100 µg/mL
3 | C[C@@H](NC(=O)[C@H](N)CCl)C(=O)O.O=C(O)C(F)(F)F | > 100 µg/mL | > 100 µg/mL | > 100 µg/mL | > 100 µg/mL | > 100 µg/mL | > 100 µg/mL | > 100 µg/mL | > 100 µg/mL | > 100 µg/mL | > 100 µg/mL | – | > 100 µg/mL | > 100 µg/mL | > 100 µg/mL | > 100 µg/mL | > 100 µg/mL | > 100 µg/mL
4 | C#CCC(N)C(=O)N[C@@H](C)C(=O)O.O=C(O)C(F)(F)F (stereo not given in full) | > 100 µg/mL | > 100 µg/mL | > 100 µg/mL | 3.12 µg/mL | 50 µg/mL | > 100 µg/mL | > 100 µg/mL | > 100 µg/mL | > 100 µg/mL | > 100 µg/mL | – | > 100 µg/mL | > 100 µg/mL | > 100 µg/mL | > 100 µg/mL | > 100 µg/mL | > 100 µg/mL
5 | C#CC[C@@H](N)C(=O)N[C@@H](C)C(=O)O.O=C(O)C(F)(F)F | > 100 µg/mL | > 100 µg/mL | > 100 µg/mL | > 100 µg/mL | > 100 µg/mL | > 100 µg/mL | > 100 µg/mL | > 100 µg/mL | > 100 µg/mL | > 100 µg/mL | – | > 100 µg/mL | > 100 µg/mL | > 100 µg/mL | > 100 µg/mL | > 100 µg/mL | > 100 µg/mL
